Source: ChEMBL document CHEMBL2040734, “Benzothiazoles: search for anticancer agents” (2012)

Key:
Format in all cases: functional
PC-3 = assay: Cytotoxicity against human PC3 cells assessed as cell growth at 0.01 uM after 48 hrs by sulforhodamine B assay; details: PC-3, 48 h, read-out: Activity
DU-145 [1] = assay: Cytotoxicity against human DU145 cells assessed as cell growth at 0.01 uM after 48 hrs by sulforhodamine B assay; details: DU-145, 48 h, read-out: Activity
Method in brief: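 NCI-60 five-dose screen. Cells were grown in RPMI 1640 with 5% FBS and 2 mM L-glutamine and preincubated 24 h. Compound (DMSO stock) was tested at 0.01, 0.1, 1, 10 and 100 µM for 48 h at 37 °C. Cells were fixed in situ with cold TCA (final 10%) and stained with 0.4% SRB. A515 was read, and percent growth was calculated against time-zero and control plates.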

NCI-H522 [2] = assay: Cytotoxicity against human NCI-H522 cells assessed as cell growth at 0.1 uM after 48 hrs by sulforhodamine B assay; details: NCI-H522, 48 h, read-out: Activity
SNB-75 = assay: Cytotoxicity against human SNB75 cells assessed as cell growth at 0.1 uM after 48 hrs by sulforhodamine B assay; details: SNB-75, 48 h, read-out: Activity
U-251 = assay: Cytotoxicity against human U251 cells assessed as cell growth at 0.1 uM after 48 hrs by sulforhodamine B assay; details: U-251, 48 h, read-out: Activity
HCC 2998 [3] = assay: Cytotoxicity against human HCC2998 cells assessed as cell growth at 100 uM after 48 hrs by sulforhodamine B assay; details: HCC 2998, 48 h, read-out: Activity
Method in brief: (§1)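 Five-dose NCI panel run at 0.01, 0.1, 1, 10 and 100 µM. Cells were in RPMI 1640 with 5% FBS and 2 mM L-glutamine, seeded at 5000–40,000 cells/well and pre-incubated 24 h. Drug was diluted from a DMSO stock into medium with 50 µg/ml gentamicin. Exposure was 48 h at 37 °C, 5% CO2. Cells were fixed with cold TCA and stained with 0.4% SRB, read at 515 nm. Percent growth came from time-zero, control and test absorbances.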

HT-29 = assay: Cytotoxicity against human HT-29 cells assessed as cell growth at 100 uM after 48 hrs by sulforhodamine B assay; details: HT-29, 48 h, read-out: Activity; method in brief: as §1
OVCAR-5 = assay: Cytotoxicity against human OVCAR5 cells assessed as cell growth at 100 uM after 48 hrs by sulforhodamine B assay; details: OVCAR-5, 48 h, read-out: Activity
MOLT-4 = assay: Cytotoxicity against human MOLT4 cells assessed as cell growth at 1 uM after 48 hrs by sulforhodamine B assay; details: MOLT-4, 48 h, read-out: Activity
T47D = assay: Cytotoxicity against human T47D cells assessed as cell growth at 100 uM after 48 hrs by sulforhodamine B assay; details: read-out: Activity
NCI-H522 [4] = assay: Cytotoxicity against human NCI-H522 cells assessed as cell growth at 1 uM after 48 hrs by sulforhodamine B assay; details: NCI-H522, 48 h, read-out: Activity
LOX IMVI [5] = assay: Cytotoxicity against human LOXIMVI cells assessed as cell growth at 1 uM after 48 hrs by sulforhodamine B assay; details: read-out: Activity
CCRF-CEM = assay: Cytotoxicity against human CCRF-CEM cells assessed as cell growth at 10 uM after 48 hrs by sulforhodamine B assay; details: read-out: Activity
Method in brief: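 CCRF-CEM suspension leukemia cells in RPMI 1640 with 5% FBS and 2 mM L-glutamine, plated 24 h before dosing. Five concentrations (0.01–100 µM) were applied from a DMSO stock for 48 h at 37 °C. Settled cells were fixed with 80% TCA (final 16%) and stained with SRB, with read-out at 515 nm. Percent growth was derived from time-zero and control absorbances.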

HOP-62 = assay: Cytotoxicity against human HOP62 cells assessed as cell growth at 10 uM after 48 hrs by sulforhodamine B assay; details: HOP-62, 48 h, read-out: Activity; method in brief: as §1
SNB-19 [6] = assay: Cytotoxicity against human SNB19 cells assessed as cell growth at 10 uM after 48 hrs by sulforhodamine B assay; details: SNB-19, 48 h, read-out: Activity
NCI/ADR-RES = assay: Cytotoxicity against human NCI/ADR-RES cells assessed as cell growth at 10 uM after 48 hrs by sulforhodamine B assay; details: read-out: Activity
MDA-MB-231 = assay: Cytotoxicity against human MDA-MB-231 cells assessed as cell growth at 10 uM after 48 hrs by sulforhodamine B assay; details: MDA-MB-231, 48 h, read-out: Activity
[7] = Cytotoxicity against human Hs 578T cells assessed as cell growth at 10 uM after 48 hrs by sulforhodamine B assay; details: read-out: Activity; method in brief: as §1
LOX IMVI [8] = assay: Cytotoxicity against human LOXIMVI cells assessed as cell growth at 10 '-5 M after 48 hrs by sulforhodamine B assay; details: read-out: Activity
DU-145 [9] = assay: Cytotoxicity against human DU145 cells assessed as cell growth at 10 '-5 M after 48 hrs by sulforhodamine B assay; details: DU-145, 48 h, read-out: Activity
Method in brief: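 Primary one-dose screen across the NCI 60-line panel at 10 µM. Cells were grown in RPMI 1640 with 5% FBS and 2 mM L-glutamine and held 24 h before drug. Drug was diluted from a DMSO concentrate. Exposure was 48 h at 37 °C, 5% CO2. Cells were fixed with TCA and stained with SRB, with absorbance read at 515 nm. Percent growth was calculated against time-zero and untreated control.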

786-0 = assay: Growth inhibition of human 786-0 cells after 48 hrs by sulforhodamine B assay; details: 786-0, 48 h; for CC50: read-out: LC50 (the source's name)
Method in brief: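 Cells were in RPMI 1640 with 5% FBS and pre-incubated 24 h. Read-out was TCA fixation, SRB staining and absorbance at 515 nm. GI50 was the concentration where [(Ti−Tz)/(C−Tz)]×100 = 50, taken from log concentration vs % growth curves. It is given as ">" the top concentration when not reached.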

HL-60(TB) = assay: Cytotoxicity against human HL-60(TB) cells assessed as cell growth at 0.01 uM after 48 hrs by sulforhodamine B assay; details: HL-60, 48 h, read-out: Activity
Method in brief: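 NCI five-dose screen on the HL-60(TB) leukaemia line, grown in RPMI 1640 with 5% FBS and 2 mM L-glutamine and plated for 24 h before dosing. DMSO stocks were diluted in medium. Cells were exposed 48 h at 37 °C, then settled cells were fixed in 16% TCA (final) and stained with SRB, absorbance 515 nm. Percent growth = (Ti−Tz)/(C−Tz)×100, or (Ti−Tz)/Tz×100 when Ti<Tz.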

HCC 2998 [10] = assay: Cytotoxicity against human HCC2998 cells assessed as cell growth at 0.01 uM after 48 hrs by sulforhodamine B assay; details: HCC 2998, 48 h, read-out: Activity; method in brief: as §1
SNB-19 [11] = assay: Cytotoxicity against human SNB19 cells assessed as cell growth at 0.01 uM after 48 hrs by sulforhodamine B assay; details: SNB-19, 48 h, read-out: Activity
MDA-MB-435 = assay: Cytotoxicity against human MDA-MB-435 cells assessed as cell growth at 0.01 uM after 48 hrs by sulforhodamine B assay; details: MDA-MB-435, 48 h, read-out: Activity
UACC-257 = assay: Cytotoxicity against human UACC257 cells assessed as cell growth at 0.01 uM after 48 hrs by sulforhodamine B assay; details: UACC-257, 48 h, read-out: Activity

SMILES | growth at 0.01 µM (PC-3) | growth at 0.01 µM (DU-145 [1]) | growth at 0.1 µM (NCI-H522 [2]) | growth at 0.1 µM (SNB-75) | growth at 0.1 µM (U-251) | growth at 100 µM (HCC 2998 [3]) | growth at 100 µM (HT-29) | growth at 100 µM (OVCAR-5) | growth at 1 µM (MOLT-4) | growth at 100 µM (T47D) | growth at 1 µM (NCI-H522 [4]) | growth at 1 µM (LOX IMVI [5]) | growth at 10 µM (CCRF-CEM) | growth at 10 µM (HOP-62) | growth at 10 µM (SNB-19 [6]) | growth at 10 µM (NCI/ADR-RES) | growth at 10 µM (MDA-MB-231) | growth at 10 µM [7] | growth at 10 µM (LOX IMVI [8]) | growth at 10 µM (DU-145 [9]) | other results
Clc1cccc(Cl)c1Nc1nc2cccc(Cl)c2s1 | 96% | 106% | 86% | 85% | 98% | -64% | -56% | -96% | 52% | -64% | 51% | 55% | -34% | -93% | -74% | -72% | -93% | -41% | -88.3% | -7.04% | GI50 (786-0): 1.03 µM; TGI (786-0): 2.28 µM; CC50 (786-0): 5.03 µM; growth at 0.01 µM (HL-60(TB)): 104%; growth at 0.01 µM (HCC 2998 [10]): 92%; growth at 0.01 µM (SNB-19 [11]): 91%; growth at 0.01 µM (MDA-MB-435): 96%; growth at 0.01 µM (UACC-257): 102%
Cc1ccc2nc(Nc3c(C)cccc3C)sc2c1 | 102% | 104% | 85% | 61% | 105% | 62% | 39% | 78% | 76% | 46% | 38% | 62% | 58% | 39% | 47% | 22% | 22% | 40% | 24.7% | 62.1% | GI50 (786-0): > 100 µM; TGI (786-0): > 100 µM; CC50 (786-0): > 100 µM; growth at 0.01 µM (HL-60(TB)): 107%; growth at 0.01 µM (HCC 2998 [10]): 97%; growth at 0.01 µM (SNB-19 [11]): 94%; growth at 0.01 µM (MDA-MB-435): 95%; growth at 0.01 µM (UACC-257): 101%
